Results published in ChEMBL document CHEMBL3259788, “Influence of the alkylsulfonylamino substituent located at the 6-position of 2,2-dimethylchromans structurally related to cromakalim: from potassium channel openers to calcium entry blockers?” (Eur J Med Chem, 2014).
Calls of active or inactive are those of the source. The rule behind the calls is not given here.

Columns and labels:
[1] = Inhibition of glucose-induced insulin secretion in rat pancreatic islets assessed as residual insulin release level at 10 uM preincubated for 30 mins measured after 90 mins radioimmunology analysis; format: functional
Procedure, shortened: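 Batches of 10 rat islets preincubated 30 min at 37 °C in bicarbonate salt medium with 2.8 mM glucose and 0.5% albumin, gassed O2/CO2 (95/5). Then incubated 90 min at 37 °C with 16.7 mM glucose plus drug. Insulin measured by radioimmunoassay against a rat insulin standard and expressed as % of drug-free 16.7 mM glucose control. Mean ± SEM (n).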

Thoracic aorta [2] = assay: Myorelaxant activity in endothelium-free rat thoracic aorta assessed as inhibition of 30 mM of KCl-induced contraction; format: functional, tissue-based
Procedure, shortened: (§1)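 Transverse thoracic aorta rings (3–4 mm), cleaned of fat and connective tissue and equilibrated 60 min, recorded isometrically by force transducer. Contraction induced with 30 or 80 mM KCl. After tension stabilized, drug added cumulatively up to maximal relaxation or 300 µM. Glibenclamide at 1 or 10 µM present throughout where stated. EC50 is the concentration giving 50% inhibition of the KCl plateau, from concentration-response curves. Mean ± SEM (n).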

Thoracic aorta [3] = assay: Myorelaxant activity in endothelium-free rat thoracic aorta assessed as inhibition of 30 mM of KCl-induced contraction in presence of 1 uM of KATP channel blocker glibenclamide; format: functional, tissue-based; procedure, shortened: as §1
Thoracic aorta [4] = assay: Myorelaxant activity in endothelium-free rat thoracic aorta assessed as inhibition of 30 mM of KCl-induced contraction in presence of 10 uM of KATP channel blocker glibenclamide; format: functional, tissue-based; procedure, shortened: as §1
Thoracic aorta [5] = assay: Myorelaxant activity in endothelium-free rat thoracic aorta assessed as inhibition of 80 mM of KCl-induced contraction; format: functional, tissue-based; procedure, shortened: as §1
Thoracic aorta [6] = assay: Effect on 86Rb fractional flow rate in endothelium-free rat thoracic aorta at 25 to 100 uM; format: functional, tissue-based
Procedure, shortened: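 Prelabelled 86Rb (42K substitute) efflux: pairs of 2 mm aortic rings preincubated 30 min at 37 °C in bicarbonate salt solution gassed O2/CO2 (95/5), loaded 60 min with 86Rb, washed, then perifused at 1.0 mL/min with 30 mM K+ medium throughout. Effluent collected per min from 31st to 90th min. Fractional outflow rate (% of instantaneous ring content per min) from scintillation counts.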

Thoracic aorta [7] = assay: Inhibition of 80 mM of KCl-induced Ca2+ outflow in endothelium-free rat thoracic aorta assessed 45Ca outflow per min at 30 uM (reference value: 6.06 +/- 0.36%); format: functional; set-up: scale not given: the % may be the effect or the level left
Thoracic aorta [8] = assay: Ratio of EC50 for myorelaxant activity in endothelium-free rat thoracic aorta presence of 1 uM of KATP channel blocker glibenclamide to EC50 for myorelaxant activity in endothelium-free rat thoracic aorta absence of KATP channel blocker glibenclamide; format: functional; procedure, shortened: as §1
Thoracic aorta [9] = assay: Ratio of EC50 for myorelaxant activity in endothelium-free rat thoracic aorta presence of 10 uM of KATP channel blocker glibenclamide to EC50 for myorelaxant activity in endothelium-free rat thoracic aorta absence of KATP channel blocker glibenclamide; format: functional; procedure, shortened: as §1

EC50 (Thoracic aorta [2])	SMILES	Activity [1]	further results
9.8 µM	CC1(C)CC(NC(=S)Nc2cccc(C#N)c2)c2cc(NS(C)(=O)=O)ccc2O1 (centres undefined)	91.7%	
11.8 µM	CCS(=O)(=O)Nc1ccc2c(c1)C(NC(=O)Nc1ccc(C#N)cc1)CC(C)(C)O2 (centres undefined)	73.6%	
5.1 µM	CCS(=O)(=O)Nc1ccc2c(c1)C(NC(=S)Nc1ccc(Cl)cc1)CC(C)(C)O2 (centres undefined)	49.1%	
17.2 µM	CCS(=O)(=O)Nc1ccc2c(c1)C(NC(=O)Nc1cccc(Cl)c1)CC(C)(C)O2 (centres undefined)	72.1%	
> 10 µM	CCS(=O)(=O)Nc1ccc2c(c1)C(NC(=O)Nc1ccc(Cl)cc1)CC(C)(C)O2 (centres undefined)	78.1%	
9.3 µM	CC1(C)CC(NC(=O)Nc2cccc(C#N)c2)c2cc(NS(C)(=O)=O)ccc2O1 (centres undefined)	84.4%	
15.2 µM	CC1(C)CC(NC(=O)Nc2cccc(Cl)c2)c2cc(NS(C)(=O)=O)ccc2O1 (centres undefined)	94.5%	
12 µM	CCS(=O)(=O)Nc1ccc2c(c1)C(NC(=S)Nc1ccc(C#N)cc1)CC(C)(C)O2 (centres undefined)	57.9%	
9.8 µM	CC1(C)CC(NC(=S)Nc2cccc(Cl)c2)c2cc(NS(C)(=O)=O)ccc2O1 (centres undefined)	69.2%	inhibition (Thoracic aorta [2]): Dose-dependent effect; EC50 (Thoracic aorta [3]): 16.6 µM; EC50 (Thoracic aorta [4]): 15.7 µM; EC50 (Thoracic aorta [5]): 16.8 µM; Activity (Thoracic aorta [6]): inactive; Activity (Thoracic aorta [7]): 3.68%
26.1 µM	CC1=Nc2ccc(Cl)cc2S(=O)(=O)N1 [DIAZOXIDE]	80.8%	inhibition (Thoracic aorta [3]): Dose-dependent effect; inhibition (Thoracic aorta [4]): Dose-dependent effect; EC50 (Thoracic aorta [5]): > 300 µM; Ratio EC50 (Thoracic aorta [8]): 4.4; Ratio EC50 (Thoracic aorta [9]): 8
19.8 µM	CC1(C)CC(NC(=O)Nc2ccc(C#N)cc2)c2cc(NS(C)(=O)=O)ccc2O1 (centres undefined)	81.6%	
9.5 µM	CCS(=O)(=O)Nc1ccc2c(c1)C(NC(=O)Nc1cccc(C#N)c1)CC(C)(C)O2 (centres undefined)	75.6%	
11.6 µM	CC1(C)CC(NC(=S)Nc2ccc(Cl)cc2)c2cc(NS(C)(=O)=O)ccc2O1 (centres undefined)	63.9%	
> 30 µM	CC1(C)CC(NC(=O)Nc2ccc(Cl)cc2)c2cc(NS(C)(=O)=O)ccc2O1 (centres undefined)	88.5%	
0.13 µM	CC1(C)Oc2ccc(C#N)cc2C(N2CCCC2=O)C1O (racemic) [CROMAKALIM]	94.4%	EC50 (Thoracic aorta [3]): 2.5 µM; inhibition (Thoracic aorta [3]): Dose-dependent effect; EC50 (Thoracic aorta [4]): 28.8 µM; inhibition (Thoracic aorta [4]): Dose-dependent effect; EC50 (Thoracic aorta [5]): 138 µM; Ratio EC50 (Thoracic aorta [8]): 10; Ratio EC50 (Thoracic aorta [9]): 130
12.1 µM	CCS(=O)(=O)Nc1ccc2c(c1)C(NC(=S)Nc1cccc(C#N)c1)CC(C)(C)O2 (centres undefined)	64.7%	
0.031 µM	COc1ccc(CCN(C)CCCC(C#N)(c2ccc(OC)c(OC)c2)C(C)C)cc1OC (centres undefined) [VERAPAMIL]		inhibition (Thoracic aorta [2]): Dose-dependent effect; EC50 (Thoracic aorta [3]): 0.038 µM; EC50 (Thoracic aorta [4]): 0.035 µM; EC50 (Thoracic aorta [5]): 0.052 µM
9.8 µM	CCS(=O)(=O)Nc1ccc2c(c1)C(NC(=S)Nc1cccc(Cl)c1)CC(C)(C)O2 (centres undefined)	54.3%	
11.6 µM	CC1(C)CC(NC(=S)Nc2ccc(C#N)cc2)c2cc(NS(C)(=O)=O)ccc2O1 (centres undefined)	81.7%	
